# Measurements taken from ChEMBL document CHEMBL4396943, “The tetrahydroxanthone-dimer phomoxanthone A is a strong inducer of apoptosis in cisplatin-resistant solid cancer cells” (Bioorg Med Chem, 2019).
# Active and inactive are the calls of the source. The rule behind the calls is not given here.
# What was measured:
# A2780 [1] = assay: Antiproliferative activity against human A2780 cells assessed as reduction in cell viability incubated for 48 hrs by MTT assay; assay type: functional, cell-based; settings: A2780, 48 h
# How it was run: (§1)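 Cells seeded overnight in 96-well plates, then exposed to increasing concentrations (compound dissolved in DMSO, diluted in medium) for the stated time. MTT (5 mg/ml in PBS) added for 15 min, formazan dissolved in DMSO, absorbance read at 544 nm minus 690 nm background. IC50 = concentration giving 50% signal decrease. At least three independent experiments in triplicate.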
# J82 [2] = assay: Induction of apoptosis in human J82 cells assessed as mitochondrial membrane potential at 1 uM incubated for 2 hrs by hoechst 33342 staining based fluorescence microscopy; assay type: functional, cell-based
# How it was run: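 J82 cells treated 2 h with PXA, then labelled 20 min with TMRE plus Hoechst 33342. ΔΨm read by high-content fluorescence imaging. Untreated medium and 20 µM CCCP served as controls.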
# A2780cisR [3] = assay: Induction of apoptosis in human A2780cisR cells assessed as increase in activation of caspase 3/7 at 10 uM incubated for 24 hrs by hoechst 33342 staining based fluorescence microscopy (reference value: 0.8%); assay type: functional
# A2780cisR [4] = assay: Induction of apoptosis in human A2780cisR cells assessed as depolarization of mitochondrial membrane potential at 1 uM incubated for 2 hrs by TMRE staining based flow cytometry; assay type: functional
# How it was run: (§2)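 Cells seeded overnight; complete medium swapped for FBS-free medium just before treatment to avoid TMRE ester cleavage. Exposure to PXA for 1 h, 2 h or 24 h. TMRE staining 20 min, cells collected by trypsinisation, ΔΨm read by flow cytometry. Medium served as negative control, 20 µM CCCP as positive control. Mean ± SEM reported.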
# CAL-27 = assay: Antiproliferative activity against human CAL27 cells assessed as reduction in cell viability incubated for 72 hrs by MTT assay; assay type: functional, cell-based; settings: CAL-27, 72 h; how it was run: as §1
# A2780cisR [5] = assay: Cell cycle arrest in human A2780cisR cells assessed as accumulation at G1 phase at 1 uM incubated for 24 hrs by propidium iodide staining based flow cytometry (reference value: 68.7%); assay type: functional
# How it was run: (§3)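 After 24 h exposure, cells washed in ice-cold PBS. About 2 million cells fixed in cold 70% ethanol at −20 °C for at least 24 h. Stained with 0.1% Triton X-100, 200 µg/ml RNase A and 20 µg/ml propidium iodide in PBS, 15 min at 37 °C in the dark. DNA content read by flow cytometry with doublet discrimination. Medium as untreated control, paclitaxel as G2/M control. Three independent experiments.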
# J82 [6] = assay: Potency index, ratio of cisplatin IC50 to compound IC50 for antiproliferative activity in cisplatin resistant human J82 cells assessed as reduction in cell viability incubated for 72 hrs by MTT assay; assay type: functional
# How it was run: (§4)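 Cells seeded in 96-well plates overnight, exposed 72 h to increasing concentrations. MTT (5 mg/ml) added for 15 min, formazan dissolved in DMSO, absorbance read at 544 nm with 690 nm background subtracted. IC50 is the concentration reducing signal by 50%. Three independent experiments in triplicate. CisR sublines made by weekly intermittent cisplatin exposure for 24–30 weeks.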
# A2780 [7] = assay: Induction of apoptosis in human A2780 cells assessed as depolarization of mitochondrial membrane potential at 1 uM by TMRE staining based flow cytometry; assay type: functional, cell-based; settings: TDE = time-dependent effect
# How it was run: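 Cells seeded overnight; medium switched to FBS-free just before treatment to avoid TMRE ester cleavage. Exposure 1 h, 2 h or 24 h, then TMRE staining for 20 min. Cells trypsinized, centrifuged at 4 °C and read by flow cytometry. Medium as negative control, 20 µM CCCP as positive control. […]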
# A2780 [8] = assay: Induction of apoptosis in human A2780 cells assessed as increase in intracellular calcium level at 1 and 30 uM incubated for 30 mins by fluorimetry; assay type: functional, cell-based
# How it was run: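 Cells seeded in 96-well plates overnight, washed twice with Krebs-HEPES buffer, loaded 1 h at 37 °C in the dark with Oregon Green BAPTA-1 AM (final 3 µM) and Pluronic F-127. Buffer replaced, PXA added, fluorescence at 544 nm recorded for 30 min, with or without 1 mM extracellular Ca2+. Three experiments, mean ± SEM.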
# HCT-116 = assay: Potency index, ratio of cisplatin IC50 to compound IC50 for antiproliferative activity in human HCT116 cells assessed as reduction in cell viability incubated for 72 hrs by MTT assay; assay type: functional; how it was run: as §4
# J82 [9] = assay: Antiproliferative activity against human J82 cells assessed as reduction in cell viability incubated for 72 hrs by MTT assay; assay type: functional, cell-based; settings: J82, 72 h; how it was run: as §1
# Homo sapiens = organism: Homo sapiens; assay: Ratio of IC50 for induction of mitochondrial membrane depolarization in human J82 cells to IC50 for induction of mitochondrial membrane depolarization human A2780 cells after 2 hrs by TMRE staining based flow cytometry; assay type: functional, cell-based; how it was run: as §2
# J82 [10] = assay: Cell cycle arrest in human J82 cells assessed as accumulation at G1 phase at 5 uM incubated for 24 hrs by propidium iodide staining based flow cytometry (reference value: 69.6%); assay type: functional; how it was run: as §3
# J82 [11] = assay: Induction of apoptosis in cisplatin resistant human J82 cells assessed as depolarization of mitochondrial membrane potential at 5 to 10 uM incubated for 2 hrs by hoechst 33342 staining based fluorescence microscopy; assay type: functional
# How it was run: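 J82CisR cells exposed 2 h, then labelled with TMRE and Hoechst 33342 for 20 min. TMRE signal imaged on a high-content fluorescence imaging platform. Untreated medium control and 20 µM CCCP positive control.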
# J82 [12] = assay: Antiproliferative activity against human cisplatin resistant J82 cells assessed as reduction in cell viability incubated for 72 hrs by MTT assay; assay type: functional, cell-based; settings: J82, 72 h; how it was run: as §1
# A2780 [13] = assay: Induction of apoptosis in human A2780 cells assessed as accumulation in subG1 phase incubated for 24 hrs by propidium iodide staining based flow cytometry; assay type: functional, cell-based
# How it was run: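 Cells plated in 24-well plates (about 100,000/well) for one day, then treated 24 h. Where used, caspase inhibitor Q-VD-OPh (20 µM) was added 1 h before. Cells lysed in hypotonic buffer (0.1% sodium citrate, 0.1% Triton X-100, 100 µg/ml propidium iodide) overnight at 4 °C in the dark. Sub-G1 fraction read by flow cytometry. Medium control, cisplatin positive control.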
# A2780cisR [14] = assay: Induction of apoptosis in human A2780cisR cells assessed as nuclear condensation by measuring reduced size and increased intensity of nuclei at 10 uM incubated for 24 hrs by hoechst 33342 staining based fluorescence microscopy; assay type: functional, cell-based
# A2780 [15] = assay: Induction of apoptosis in human A2780 cells assessed as depolarization of mitochondrial membrane potential incubated for 2 hrs by TMRE staining based flow cytometry; assay type: functional, cell-based; how it was run: as §2
# A2780cisR [16] = assay: Effect on ROS generation in human A2780cisR cells at 316 nM incubated for 18 hrs by H2DCFDA staining based flow cytometry; assay type: functional, cell-based
# How it was run: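 Cells plated in 24-well plates (about 150,000/well) overnight, then exposed 18 h. Washed and moved to phenol red-free, serum-free RPMI-1640, then loaded with 10 µM H2DCF-DA for 30 min at 37 °C in the dark. One aliquot read directly, the other after 250 µM H2O2 for 1 h at 37 °C. DCF fluorescence read by flow cytometry. Three independent experiments.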
# J82 [17] = assay: Ratio of IC50 for antiproliferative activity in human J82 cells to cisplatin-resistant human J82 cells assessed as reduction of cell viability incubated for 72 hrs by MTT assay; assay type: functional; how it was run: as §4
compound,measurement,setting,value
CC(=O)OC[C@]12Oc3c(-c4ccc(O)c5c4O[C@@]4(COC(C)=O)C(=C(O)C[C@@H](C)[C@H]4OC(C)=O)C5=O)ccc(O)c3C(=O)C1=C(O)C[C@@H](C)[C@H]2OC(C)=O [PHOMOXANTHONE A],IC50,A2780 [1]; read-out: IC50,1.18 µM
same,IC50,A2780 [1]; read-out: pIC50 (converted),1.17 µM
same,Activity,J82 [2],inactive
same,Activity,A2780cisR [3],71%
same,Activity,A2780cisR [4],50%
same,IC50,CAL-27,5.25 µM
same,Activity,A2780cisR [5],72.7%
same,Ratio IC50,J82 [6],4
same,Activity,A2780 [7],Tde
same,Activity,A2780 [8],Active
same,Ratio IC50,HCT-116,2 - 10
same,IC50,J82 [9],3.23 µM
same,Ratio IC50,Homo sapiens,3
same,Activity,J82 [10],68%
same,Activity,J82 [11],100%
same,IC50,J82 [12],2.04 µM
same,Activity,A2780 [13],Dose-dependent effect
same,Activity,A2780cisR [14],Active
same,Activity,A2780 [15],Dose-dependent effect
same,IC50,"A2780 [15]; A2780, 2 h",0.75 µM
same,Activity,A2780cisR [16],inactive
same,Ratio IC50,J82 [17],1.6
